Experimental data from different studies.
Lines come from different studies, so protocols differ.
Read-out: cell growth or viability

SMILES	cell line	test	setting	endpoint	value
O=C(O)c1ccccc1Nc1cccc(C(F)(F)F)c1	BXPC-3	SRB	48 h	GI50	> 30 µM
COc1cc2c3c(n(CCCNC(C)C)c(=O)c2cc1OC)-c1nc2c(cc1C3=O)OCO2	RD-ES	MTS	72 h	IC50	0.031 µM
Nc1ccc(/C=C/C(=O)NCc2cc3cc(-c4ccc(C(=O)N5CCC(F)(F)CC5)cc4)cc(-c4ccc(F)cc4)c3o2)cn1	BXPC-3	CCK-8	72 h	IC50	> 20 µM
Cc1nc(Nc2ccc3c(c2)C(C)(C)C(=O)N3)c2ccccc2n1	B16	MTT	–	IC50	14.8 µM
Nc1ccc(/C=C/C(=O)N2CCc3c(oc4c(-c5ccc(F)cc5)cc(-c5ccc(C(=O)N6CCC(F)(F)CC6)nn5)cc34)C2)cn1	BXPC-3	CCK-8	72 h	IC50	> 20 µM
COc1cc2c3c(n(CCCNCCO)c(=O)c2cc1OC)-c1nc2c(cc1C3=O)OCO2	RD-ES	MTS	72 h	IC50	0.022 µM
Cc1nc(Nc2ccc3c(c2)C(C)(C)C(=O)N3C)c2ccccc2n1	B16	MTT	–	IC50	14 µM
O=C(O)c1cccnc1Nc1cccc(C(F)(F)F)c1	BXPC-3	SRB	48 h	GI50	> 30 µM
Cc1nc(Nc2ccc3c(c2)CC(=O)N3)c2ccccc2n1	B16	MTT	–	IC50	3.13 µM
C=CC(=O)NC1CCN(c2ncc3ncnc(Nc4ccc(Oc5ccc6c(c5)ncn6C)c(C)c4)c3n2)CC1	JHH-4	–	–	EC50	0.108 µM
COc1cc2c3c(n(CCCn4ccnc4)c(=O)c2cc1OC)-c1nc2c(cc1C3=O)OCO2	RD-ES	MTS	72 h	IC50	0.18 µM
Cc1sc2c(c1C)C(c1ccc(Cl)cc1)=N[C@@H](CC(=O)NCCCCCCCCNC(=O)COc1cccc3c1C(=O)N(C1CCC(=O)NC1=O)C3=O)c1nnc(C)n1-2 (stereo partly drawn)	BXPC-3	ATP luminescence	–	IC50	0.27 µM
